Source: ChEMBL document CHEMBL3286368, “Delayed and Prolonged Histone Hyperacetylation with a Selective HDAC1/HDAC2 Inhibitor” (ACS Med Chem Lett, 2014)

How the values were obtained:
[1] = target: Voltage-gated inwardly rectifying potassium channel KCNH2 (Homo sapiens, UniProt Q12809); experiment: Binding affinity to human ERG
[2] = target: Histone deacetylase 1 (Homo sapiens, UniProt Q13547); assay type: cell-based, HEK293F
[3] = system: HCT-116; experiment: cells; assay type: functional, Homo sapiens; details: Homo sapiens, HCT-116, 72 h
[4] = Solubility of the compound; assay type: physicochemical
Procedure, shortened: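 Solubility determined on the bis-HCl salt, reported in mg/mL.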

Sequence of Voltage-gated inwardly rectifying potassium channel KCNH2 (Q12809 whole entry): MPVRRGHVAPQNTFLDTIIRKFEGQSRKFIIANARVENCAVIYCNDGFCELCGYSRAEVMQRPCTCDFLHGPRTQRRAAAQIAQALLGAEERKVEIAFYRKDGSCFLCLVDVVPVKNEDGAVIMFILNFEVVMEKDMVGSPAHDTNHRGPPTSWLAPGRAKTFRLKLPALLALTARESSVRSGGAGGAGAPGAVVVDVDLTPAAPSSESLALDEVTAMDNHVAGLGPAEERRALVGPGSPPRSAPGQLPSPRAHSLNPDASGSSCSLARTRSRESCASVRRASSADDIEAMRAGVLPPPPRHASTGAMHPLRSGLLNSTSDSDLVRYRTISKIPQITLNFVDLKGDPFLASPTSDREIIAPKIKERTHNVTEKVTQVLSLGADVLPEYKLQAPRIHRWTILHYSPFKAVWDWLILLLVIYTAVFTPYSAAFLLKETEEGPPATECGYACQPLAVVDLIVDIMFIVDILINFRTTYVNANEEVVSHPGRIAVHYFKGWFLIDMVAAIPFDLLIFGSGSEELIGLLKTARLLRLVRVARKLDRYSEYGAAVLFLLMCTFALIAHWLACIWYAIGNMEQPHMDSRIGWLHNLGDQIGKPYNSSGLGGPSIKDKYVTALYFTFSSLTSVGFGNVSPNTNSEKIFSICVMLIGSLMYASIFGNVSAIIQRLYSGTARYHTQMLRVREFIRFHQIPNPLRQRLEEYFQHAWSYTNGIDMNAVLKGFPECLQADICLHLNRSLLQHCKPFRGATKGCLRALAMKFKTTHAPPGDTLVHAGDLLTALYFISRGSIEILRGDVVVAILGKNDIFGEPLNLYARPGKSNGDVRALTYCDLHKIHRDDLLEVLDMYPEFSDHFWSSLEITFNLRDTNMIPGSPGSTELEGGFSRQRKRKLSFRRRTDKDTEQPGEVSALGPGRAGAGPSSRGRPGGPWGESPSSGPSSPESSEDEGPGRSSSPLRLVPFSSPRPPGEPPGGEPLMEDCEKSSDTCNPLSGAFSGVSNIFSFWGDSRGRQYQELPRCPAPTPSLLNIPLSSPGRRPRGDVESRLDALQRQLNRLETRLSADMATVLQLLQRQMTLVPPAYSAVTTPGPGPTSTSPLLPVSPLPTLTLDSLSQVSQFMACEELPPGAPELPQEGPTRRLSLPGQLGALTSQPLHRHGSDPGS
Sequence of Histone deacetylase 1 (Q13547 whole entry): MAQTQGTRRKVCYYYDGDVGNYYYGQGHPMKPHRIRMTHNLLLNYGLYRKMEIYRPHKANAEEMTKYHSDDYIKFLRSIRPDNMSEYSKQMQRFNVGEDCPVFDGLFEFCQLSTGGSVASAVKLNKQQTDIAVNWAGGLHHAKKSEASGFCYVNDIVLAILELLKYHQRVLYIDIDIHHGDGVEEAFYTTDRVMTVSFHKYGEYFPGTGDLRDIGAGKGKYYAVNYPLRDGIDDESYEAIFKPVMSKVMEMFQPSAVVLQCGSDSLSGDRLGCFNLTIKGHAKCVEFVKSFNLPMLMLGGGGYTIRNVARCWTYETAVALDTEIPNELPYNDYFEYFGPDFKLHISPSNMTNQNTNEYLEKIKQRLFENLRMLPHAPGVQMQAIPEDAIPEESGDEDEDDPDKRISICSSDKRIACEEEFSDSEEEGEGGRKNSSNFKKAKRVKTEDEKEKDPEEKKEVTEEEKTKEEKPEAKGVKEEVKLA

| Compound | IC50 [2] | GI50 [3] | solubility [4] | Ki [1] |
| --- | --- | --- | --- | --- |
| Nc1ccc(-c2ccsc2)cc1NC(=O)c1ccc(N2CCC3(CC2)CNC(=O)O3)nc1 | 11 nM | 270 nM | – | > 30000 nM |
| Cc1csc(-c2ccc(N)c(NC(=O)c3ccc(N4CCC5(CC4)CNC(=O)O5)nc3)c2)c1 | 14 nM | 890 nM | – | 2000 nM |
| Nc1ccc(-c2ccc(F)cc2)cc1NC(=O)c1ccc(N2CCC3(CC2)CNC(=O)O3)nc1 | 20 nM | 710 nM | – | 620 nM |

More lines, main results first:

| IC50 [2] | GI50 [3] | solubility [4] | Compound | Ki [1] |
| --- | --- | --- | --- | --- |
| 17 nM | 490 nM | – | Nc1ccc(-c2ccccc2)cc1NC(=O)c1ccc(N2CCC3(CC2)CNC(=O)O3)nc1 | 3400 nM |
| 18 nM | 2120 nM | – | Cn1cc(-c2ccc(N)c(NC(=O)c3ccc(N4CCC5(CC4)CNC(=O)O5)nc3)c2)cn1 | > 10000 nM |
| 51 nM | 4650 nM | – | Cn1cnc(-c2ccc(N)c(NC(=O)c3ccc(N4CCC5(CC4)CNC(=O)O5)nc3)c2)c1 | > 10000 nM |
| 580 nM | 5080 nM | – | Nc1ccccc1NC(=O)c1ccc(N2CCC3(CC2)CNC(=O)O3)nc1 | > 10000 nM |
| – | – | 1300 µg/mL | Cl.Nc1ccc(-c2cccs2)cc1NC(=O)c1ccc(N2CCC3(CC2)CNC(=O)O3)nc1 | – |
